Screens deposited in PubChem BioAssay by several laboratories.
Tb hexokinase: T. brucei hexokinase 1 inhibition. recombinant TbHK1, G6PDH-coupled NADH A340. inhibition, % at 10 µM. 0.11% of 220,000 active. AID 1430;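 active = inhibition of 50% or more in the single-dose primary screen; inactive = inhibition below 50%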
Hck-Nef inh: inhibitors of human Hck kinase activated by Nef; P08631; Recombinant Hck-YEEI plus Nef, Z-Lyte FRET kinase assay; inhibition, % at 20 µM; 0.68% of 220,000 active;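 active = Hck-Nef kinase inhibition above about 50%, limit read from the data; inactive = inhibition below that limit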;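 also: 0% = DMSO with Hck plus Nef and 100% = Hck alone without Nef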
Runt-CBFb FRET: Runt domain-CBFb interaction inhibition | Q01196+Q13951 | Cerulean-Runt/Venus-CBFb FRET ratio 530/480, 1 h | 0.46% of 220,000 active | AID 1496 | inhibition, % at 20 µM;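 active = inhibition over about 50% at 20 µM in the single-dose screen, limit read from the data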;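 also: 0% = DMSO wells and 100% = excess unlabeled CBFb competitor control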
Target sequence (Q01196 whole entry, looked up, the tested form may be a part): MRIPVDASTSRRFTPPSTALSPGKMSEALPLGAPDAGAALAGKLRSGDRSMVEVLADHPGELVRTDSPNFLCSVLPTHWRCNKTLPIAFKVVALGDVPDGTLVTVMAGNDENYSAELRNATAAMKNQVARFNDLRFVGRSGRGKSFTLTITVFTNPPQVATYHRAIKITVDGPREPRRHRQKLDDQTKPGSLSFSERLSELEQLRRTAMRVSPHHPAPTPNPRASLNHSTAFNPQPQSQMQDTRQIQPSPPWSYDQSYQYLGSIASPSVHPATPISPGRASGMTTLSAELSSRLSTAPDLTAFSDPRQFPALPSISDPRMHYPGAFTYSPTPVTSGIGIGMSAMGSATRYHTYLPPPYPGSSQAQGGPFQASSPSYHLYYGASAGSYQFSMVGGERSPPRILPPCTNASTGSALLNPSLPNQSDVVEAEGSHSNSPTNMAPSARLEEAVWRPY
Target sequence (Q13951 whole entry, looked up, the tested form may be a part): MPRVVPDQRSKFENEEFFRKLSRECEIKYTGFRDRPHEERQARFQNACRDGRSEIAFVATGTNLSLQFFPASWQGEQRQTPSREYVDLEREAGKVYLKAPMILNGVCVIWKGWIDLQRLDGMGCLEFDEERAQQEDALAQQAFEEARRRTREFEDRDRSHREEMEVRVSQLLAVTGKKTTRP
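test system = Cerulean-tagged RUNX1 Runt domain (FRET donor) fusion protein | reagent = Venus-CBFb binding partner, 100 nM | incubation = protein complex preformed 1 h, compound exposure 1 h, room temperature, dark | detection = FRET fluorescence | read-out basis = loss of energy transfer signal | controls = 5 µM unlabeled CBFb as full-inhibition high control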
Runt-SMMHC FRET: blocks binding of human RUNX1 Runt domain to CBFb-SMMHC | AID 1434 | Cerulean-Runt/Venus-CBFb-SMMHC FRET ratio 530/480, 1 h | inhibition, % at 20 µM | 0.74% of 220,000 active;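 active = mean inhibition across duplicate retests at 20 µM reaching about 50%, limit read from the data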;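 also: 0% = DMSO wells and 100% = wells with excess untagged CBFb-SMMHC; inhibitors lower the FRET ratio by blocking Runt binding to CBFb-SMMHC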
p97 inhibitor: inhibitors of human p97 ATPase. P55072. recombinant p97 ATPase, Kinase-Glo ATP luminescence, 3 h. inhibition, % at 8 µM. 0.42% of 220,000 active. AID 1481; in the data active = inhibition above about 15%;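 also: 0% = DMSO vehicle and 100% = wells lacking enzyme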
RanGTP-Imp inh: disruptors of Ran-importin-beta complex formation – biochemical, FRET, CFP-Ran, YFP-importin-beta, homogeneous, primary screen; inhibition, % (concentration not given with the values); 1.1% of 300,000 active; AID 2216; cell-free CFP-Ran/YFP-importin-beta FRET ratio;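 active = more than half of the replicate wells show a fall in the fluorescence ratio signal beyond about 16%, limit read from the data, passing the limit was not always enough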;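 also: 0% = DMSO wells and 100% = Ran loaded with GDP instead of GTP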
Active calls of the source: *; ? = inconclusive; · = no result given. The list is not random: actives were taken first. Their share in the collection is about 2.1%.

SMILES | Tb hexokinase | Hck-Nef inh | Runt-CBFb FRET | Runt-SMMHC FRET | p97 inhibitor | RanGTP-Imp inh
Cc1ccccc1-n1c(O)c(/C=C/C=Nc2ccccc2)c(=O)[nH]c1=O | -42 | 3 | 29 | 76* | 3 | 20*
COc1ccc(Cn2c(-c3ccco3)nc3c(c(=O)c4ccccc4n3C)c2=O)cc1 | -18 | 13 | 5 | -1 | 3 | 1
COC1=CC2(O)CCCC2=CC1=O (configuration not stated) | · | · | · | · | · | 2
CCOC(=O)CSc1n[nH]c(=S)s1 | -7 | -3 | 27 | 12 | 15* | 3
Cc1cccn2c(=O)c3cc(C(=O)NCCN4CCOCC4)c(=N)n(Cc4ccc(F)cc4)c3nc12 | · | · | · | · | · | 162*
O=C(NCc1n[nH]c(=S)n1-c1ccc(Cl)c(Cl)c1)c1ccc(S(=O)(=O)N2CCOCC2)cc1 | 0 | 19 | 5 | 6 | 0 | -1
Cc1cc(=O)oc2c(CN3CCN(CCO)CC3)c(O)ccc12 | · | · | · | · | · | 0
O=C(Nc1ccc(S(=O)(=O)N2CCOCC2)cc1)c1ccc(Cl)cc1Cl | · | · | · | · | · | -3
CC(C)N1CC=C2C(C#N)=C(N)C(C#N)(C#N)C(c3ccccc3)C2C1 (configuration not stated) | -7 | 16 | 74* | 63* | 0 | 71*
CSCCC(NC(=O)c1ccccc1C)C(=O)O (configuration not stated) | -5 | 13 | -2 | 0 | 1 | 1
CCOC(=O)N1CCN(c2nc(-c3ccccc3)c3ccccc3n2)CC1 | · | · | · | · | · | 18*
Fc1ccc(C2CC(c3cccs3)=NN2c2ccccc2)cc1 (configuration not stated) | -5 | 39 | 25 | 79* | 4 | 1
COc1ccc2cc(-c3cc(C(=O)OCC(=O)NC4CCS(=O)(=O)C4)c4ccccc4n3)ccc2c1 (configuration not stated) | -3 | 15 | -9 | 79* | 0 | 24*
CN(C)CCN1C(=O)C(O)=C(C(=O)c2cc3ccccc3o2)C1c1ccccn1 (configuration not stated) | -12 | 0 | 0 | -10 | 0 | 25*
CC(=O)N(C1=C(Cl)C(=O)c2ccccc2C1=O)C1CCCCC1 | 11 | -39 | 33 | 70* | 8 | 4
Cc1cccc(C)c1NC(=O)C(C)Sc1n[nH]c(-c2ccncc2)n1 (configuration not stated) | · | · | · | · | · | 1
CCN(C(=O)COC(=O)c1ccc(S(=O)(=O)N2CCCc3ccccc32)cc1)C1CCS(=O)(=O)C1 (configuration not stated) | 6 | -2 | -6 | -8 | -7 | -1
N#Cc1c(NC(=O)CSc2ncnc3sccc23)oc(-c2ccco2)c1-c1ccco1 | -3 | 19 | 11 | -38 | 15* | -5
COc1ccc2nc(NCCNC(=S)NCCCN3CCOCC3)c(C#N)cc2c1 | -3 | 18 | 3 | 93* | 4 | 4
CC(C)Cc1nnc(NC(=O)Cc2cccs2)s1 | 9 | 36 | 2 | -5 | -1 | 26*
CN(C(=O)COC(=O)c1ccccc1NCCO)C1CCS(=O)(=O)C1 (configuration not stated) | · | · | · | · | · | 3
COc1ccc(NS(=O)(=O)c2cccc(C(=O)N3CCN(c4ccccc4O)CC3)c2)cc1 | · | · | · | · | · | -2
O=C1NC(c2ccc3c(c2)OCO3)Nc2ccccc21 (configuration not stated) | -6 | 3 | 0 | 5 | 4 | -5
Cc1cc(NCCN2CCOCC2)n2nc(C)c(-c3ccccc3)c2n1 | -16 | 3 | 0 | 3 | -9 | 0
Cn1c(C(=O)N2CCOCC2)cc2c(=O)n3ccccc3nc21 | · | · | · | · | · | 4
SMILES | Tb hexokinase | Hck-Nef inh | Runt-CBFb FRET | Runt-SMMHC FRET | p97 inhibitor | RanGTP-Imp inh
CCCCNc1nc2sc3c(c2c(=O)n1-c1cccc(Cl)c1)CCN(C)C3 | -45 | -24 | 49 | 126* | 2 | 30*
CCOC(=O)C1CCN(c2nc3ccccc3n2CC(=O)c2ccccc2)CC1 | -3 | 21 | 2 | -1 | -5 | 21*
CCOc1ccccc1OCC(=O)OCC(=O)c1c(C)[nH]c2ccccc12 | · | · | · | · | · | 0
Clc1ccccc1C1=CC(c2ccco2)n2ncnc2N1 (configuration not stated) | -25 | 16 | 10 | 81 | -2 | 43*
N#C/C(=C\c1c(N2CCCCC2)nc2ccccn2c1=O)C(=O)NC1CCS(=O)(=O)C1 (configuration not stated) | 22 | 8 | 4 | 81* | 3 | 80*
COCCCNC(=O)c1c(N)n(-c2ccc3c(c2)OCO3)c2nc3ccccc3nc12 | -16 | 12 | 1 | 9 | -3 | 5
O=C(Cn1c(=O)n(Cc2ccc(F)cc2)c(=O)c2ccccc21)NCC1CCCO1 (configuration not stated) | · | · | · | · | · | 4
CSCCC(NC(C)=O)C(=O)Oc1ccc2c3c(c(=O)oc2c1)CCCC3 (configuration not stated) | -17 | 31 | 38 | 82* | 2 | ·
Cc1ccc2cc(C#N)c(N3CCCN(C(=O)c4cnccn4)CC3)nc2c1 | · | · | · | · | · | 6
CCn1nc(NC(=O)c2ccco2)c2cc3cc(C)ccc3nc21 | -7 | -10 | 39 | 84* | 0 | 54*
CC(=O)c1ccc(C(=O)N2CCc3c([nH]c4ccccc34)C2c2cccc(C)n2)s1 (configuration not stated) | -26 | -16 | 0 | 0 | 4 | 2
CCOc1ccc(N(CC(=O)NCc2ccco2)C(=O)CCC(=O)Nc2ccccn2)cc1 | · | · | · | · | · | -8
O=C(Nc1cccc(F)c1)/C(=C\c1ccco1)NC(=O)c1ccco1 | · | · | · | · | · | 1
COC(=O)CCCC(=O)NC1CCCc2c1cnn2-c1ccc(F)cc1F (configuration not stated) | · | · | · | · | · | -1
CCOC(=O)C1CCN(C(=O)C(=O)Nc2ccc3nc4n(c(=O)c3c2)CCCCC4)CC1 | · | · | · | · | · | 3
O=c1[nH]c(NCCO)c(N=Cc2ccccc2)c(=O)[nH]1 | · | · | · | · | · | 164*
COC(=O)c1cc(S(=O)(=O)N2CCN(c3ccccc3)CC2)c[nH]1 | · | · | · | · | · | 29*
CCCCn1c(N)c(N(CCC(C)C)C(=O)c2[nH]c(C)c(C(=O)OCC)c2C)c(=O)[nH]c1=O | · | · | · | · | · | 4
COC(=O)C1=CN(Cc2cccs2)C=C(C(=O)OC)C1c1cccc(O)c1 | -9 | 42 | 98* | 133* | 3 | 11
CC1CN(c2nc3ccccc3nc2C(C#N)C(=O)OC2CCCCC2)CC(C)O1 (configuration not stated) | -3 | -2 | -17 | -44 | 2 | ?
CCOCCCn1c(=NC(=O)c2ccc(OC)c(OC)c2)c(C#N)cc2c(=O)n3cccc(C)c3nc21 | -4 | 13 | 106* | 143* | 1 | 86*
Cc1[nH]c2ccccc2c1/C=C/c1nc2ccccc2c(=O)n1-c1ccc([N+](=O)[O-])cc1 | -8 | 7 | -41 | -128 | 9 | 38*
Cn1cc(-c2cc(C(=O)O)on2)cn1 | -14 | 27 | 1 | 4 | 8 | 4
